Active and inactive are the calls of the source. The calls are words filed in the database; no cut-off is given here.
Columns and labels:
[1] = target: Tyrosyl-DNA phosphodiesterase 1 (Homo sapiens, UniProt Q9NUW8); assay: Inhibition of recombinant Tdp1 (unknown origin) using 5'-[32P]-labeled single-stranded DNA oligonucleotide containing 3'-phosphotyrosine as substrate after 15 mins by PAGE analysis
[2] = target: T1, DNA topoisomerase 1 (Homo sapiens) (UniProt P11387); assay: Inhibition of recombinant Top1 (unknown origin) using 3'-[32P]-end-labeled 117 bp oligonucleotide as substrate after 20 mins by SDS-PAGE analysis
T1 sequence (whole entry): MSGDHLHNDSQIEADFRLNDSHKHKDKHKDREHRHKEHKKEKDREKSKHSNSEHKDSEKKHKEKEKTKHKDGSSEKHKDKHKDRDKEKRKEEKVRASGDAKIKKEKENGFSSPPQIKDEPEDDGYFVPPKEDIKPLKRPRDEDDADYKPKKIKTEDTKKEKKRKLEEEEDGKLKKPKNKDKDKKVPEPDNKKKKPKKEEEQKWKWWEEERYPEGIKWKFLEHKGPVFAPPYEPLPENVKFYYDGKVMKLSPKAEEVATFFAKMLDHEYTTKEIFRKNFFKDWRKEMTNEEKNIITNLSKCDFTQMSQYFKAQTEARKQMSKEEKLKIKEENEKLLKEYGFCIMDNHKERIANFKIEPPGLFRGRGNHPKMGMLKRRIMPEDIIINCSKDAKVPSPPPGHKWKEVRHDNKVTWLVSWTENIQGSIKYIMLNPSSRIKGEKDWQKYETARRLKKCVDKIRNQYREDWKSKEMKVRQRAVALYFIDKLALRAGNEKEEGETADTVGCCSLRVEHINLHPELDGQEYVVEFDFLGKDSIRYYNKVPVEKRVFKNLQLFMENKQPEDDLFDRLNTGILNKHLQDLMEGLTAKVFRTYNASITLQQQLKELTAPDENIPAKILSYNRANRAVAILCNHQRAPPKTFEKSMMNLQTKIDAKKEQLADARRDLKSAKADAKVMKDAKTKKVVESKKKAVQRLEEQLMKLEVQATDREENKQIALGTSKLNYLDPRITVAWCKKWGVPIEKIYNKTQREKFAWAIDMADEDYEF
Outline: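 3′-[32P]-end-labeled 117-bp DNA at 2 nM incubated with recombinant Top1 at 25 °C for 20 min across a range of compound concentrations. Stopped with SDS (0.5% final) plus formamide loading dye, then 20% denaturing PAGE. Dried gels were phosphorimaged.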

SN12C = assay: Growth inhibition of human SN12C cells; format: functional
OVCAR-3 = assay: Growth inhibition of human OVCAR3 cells; format: functional
DU-145 = assay: Growth inhibition of human DU145 cells; format: functional
SF-539 = assay: Growth inhibition of human SF539 cells; format: functional
Outline: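 Human cancer cell line panel, compounds tested at concentrations up to 10 μM. GI50 per cell line is the mean of two determinations where a standard error is given, otherwise from one determination.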

MDA-MB-435 = assay: Growth inhibition of human MDA-MB-435 cells; format: functional
UACC-62 = assay: Growth inhibition of human UACC62 cells; format: functional
HCT-116 = assay: Growth inhibition of human HCT116 cells; format: functional
HOP-62 = assay: Growth inhibition of human HOP62 cells; format: functional
[3] = target: T1, DNA topoisomerase 1 (Homo sapiens); assay: Inhibition of recombinant Top1 (unknown origin) using 3'-[32P]-end-labeled 117 bp oligonucleotide as substrate after 20 mins by SDS-PAGE analysis relative to 1 uM MJ-3-65

Sequence of Tyrosyl-DNA phosphodiesterase 1 (Q9NUW8 whole entry): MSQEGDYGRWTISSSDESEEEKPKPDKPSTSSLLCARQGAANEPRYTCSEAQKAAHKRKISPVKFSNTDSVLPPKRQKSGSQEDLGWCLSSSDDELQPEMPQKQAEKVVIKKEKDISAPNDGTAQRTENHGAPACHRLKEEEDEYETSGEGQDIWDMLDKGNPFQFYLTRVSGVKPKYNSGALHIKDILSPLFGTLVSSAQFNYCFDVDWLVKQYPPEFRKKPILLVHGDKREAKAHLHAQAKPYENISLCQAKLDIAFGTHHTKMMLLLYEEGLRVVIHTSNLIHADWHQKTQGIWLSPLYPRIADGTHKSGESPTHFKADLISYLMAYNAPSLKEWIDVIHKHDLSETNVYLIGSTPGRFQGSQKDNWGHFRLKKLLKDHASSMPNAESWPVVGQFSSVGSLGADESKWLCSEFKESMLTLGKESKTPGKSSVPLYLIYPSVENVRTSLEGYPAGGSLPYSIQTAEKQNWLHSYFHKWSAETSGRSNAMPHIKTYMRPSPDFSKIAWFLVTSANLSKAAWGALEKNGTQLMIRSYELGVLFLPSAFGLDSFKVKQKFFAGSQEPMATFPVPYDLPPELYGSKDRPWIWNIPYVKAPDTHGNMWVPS

COC(=O)CCC(=O)Nc1ccc2c3c(n(C)c(=O)c2c1)-c1ccccc1C3=O
IC50 [1]: > 111000 nM

CCOC(=O)CNc1ccc2c3c(n(C)c(=O)c2c1)-c1ccccc1C3=O
IC50 [1]: > 111000 nM
inhibition [2]: inactive

CC(=O)Nc1ccc2c3c(n(CCCN)c(=O)c2c1)-c1ccccc1C3O (stereo not given)
inhibition [2]: inactive

CCOC(=O)CNc1ccc2c3c(n(CCCN)c(=O)c2c1)-c1ccccc1C3=O
GI50 (SN12C): 1750 nM
GI50 (OVCAR-3): 3120 nM
GI50 (DU-145): 1680 nM
GI50 (SF-539): 8910 nM
GI50 (MDA-MB-435): 3050 nM
GI50 (UACC-62): 2250 nM
GI50 (HCT-116): 440 nM
GI50 (HOP-62): 930 nM

N#Cc1ccc2c3c(n(CCCN4CCOCC4)c(=O)c2c1)-c1ccccc1C3=O
IC50 [1]: > 111000 nM
inhibition [3]: Active

COC(=O)CCCC(=O)Nc1ccc2c3c(n(CCCN)c(=O)c2c1)-c1ccccc1C3=O
GI50 (SN12C): 1020 nM
GI50 (OVCAR-3): 1470 nM
GI50 (DU-145): 540 nM
GI50 (SF-539): 1470 nM
GI50 (MDA-MB-435): 2050 nM
GI50 (UACC-62): 1220 nM
inhibition [2]: inactive
GI50 (HCT-116): 380 nM
GI50 (HOP-62): 790 nM

CN(C)CCCn1c2c(c3ccc(C#N)cc3c1=O)C(=O)c1ccccc1-2
GI50 (SN12C): 190 nM
GI50 (OVCAR-3): 1720 nM
GI50 (DU-145): 240 nM
GI50 (SF-539): 1120 nM
GI50 (MDA-MB-435): 620 nM
GI50 (UACC-62): 190 nM
GI50 (HCT-116): 50 nM
GI50 (HOP-62): 260 nM
inhibition [3]: Active

COC(=O)CCCC(=O)Nc1ccc2c3c(n(C)c(=O)c2c1)-c1ccccc1C3=O
IC50 [1]: > 111000 nM
inhibition [2]: inactive

NCCCn1c2c(c3ccc(NC(=O)CCCCC(=O)O)cc3c1=O)C(=O)c1ccccc1-2
IC50 [1]: > 111000 nM
inhibition [2]: inactive

O=C1c2ccccc2-c2c1c1ccc([N+](=O)[O-])cc1c(=O)n2CCCO
GI50 (SN12C): 470 nM
GI50 (OVCAR-3): 870 nM
GI50 (DU-145): 430 nM
GI50 (MDA-MB-435): 1970 nM
GI50 (UACC-62): 310 nM
GI50 (HCT-116): 190 nM
inhibition [3]: Active

N#Cc1ccc2c3c(n(CCCn4ccnc4)c(=O)c2c1)-c1ccccc1C3=O
IC50 [1]: > 111000 nM
inhibition [3]: Active

COC(=O)CCC(=O)Nc1ccc2c3c(n(CCCNC(=O)OC(C)(C)C)c(=O)c2c1)-c1ccccc1C3=O
IC50 [1]: > 111000 nM
inhibition [2]: inactive

COc1ccc2c(c1)-c1c(c3ccc([N+](=O)[O-])cc3c(=O)n1CCCN)C2=O
GI50 (SN12C): 150 nM
GI50 (OVCAR-3): 540 nM
GI50 (DU-145): 180 nM
GI50 (SF-539): 610 nM
GI50 (MDA-MB-435): 580 nM
GI50 (HCT-116): 60 nM
inhibition [3]: Active

COC(=O)CC(=O)Nc1ccc2c3c(n(CCCN)c(=O)c2c1)-c1ccccc1C3=O
GI50 (SN12C): 1460 nM
GI50 (OVCAR-3): 3220 nM
IC50 [1]: 18000 nM
GI50 (DU-145): 1570 nM
GI50 (SF-539): 4030 nM
GI50 (MDA-MB-435): 2330 nM
GI50 (UACC-62): 1690 nM
GI50 (HCT-116): 540 nM
GI50 (HOP-62): 1560 nM

NCCCn1c2c(c3ccc(N)cc3c1=O)C(=O)c1ccccc1-2
GI50 (SN12C): 230 nM
GI50 (OVCAR-3): 130 nM
GI50 (DU-145): 120 nM
GI50 (SF-539): 340 nM
GI50 (MDA-MB-435): 230 nM
GI50 (UACC-62): 300 nM
GI50 (HCT-116): 180 nM
GI50 (HOP-62): 270 nM

Cn1c2c(c3ccc(NC(=O)CC(=O)O)cc3c1=O)C(=O)c1ccccc1-2
IC50 [1]: > 111000 nM

COC(=O)CCCC(=O)Nc1ccc2c3c(n(CCCNC(=O)OC(C)(C)C)c(=O)c2c1)-c1ccccc1C3=O
IC50 [1]: > 111000 nM
inhibition [2]: inactive

NCCCn1c2c(c3ccc(NCC(=O)O)cc3c1=O)C(=O)c1ccccc1-2
GI50 (SN12C): 490 nM
GI50 (OVCAR-3): 1600 nM
GI50 (DU-145): 1510 nM
GI50 (SF-539): 1790 nM
GI50 (MDA-MB-435): 1140 nM
GI50 (UACC-62): 720 nM
inhibition [2]: inactive
GI50 (HCT-116): 330 nM
GI50 (HOP-62): 650 nM

CC(=O)Nc1ccc2c3c(n(CCCO)c(=O)c2c1)-c1ccccc1C3=O
inhibition [2]: inactive

COc1ccc2c(c1)C(=O)c1c-2n(CCCN)c(=O)c2cc(N)ccc12
GI50 (SN12C): < 10 nM
GI50 (OVCAR-3): 20 nM
GI50 (DU-145): < 10 nM
GI50 (SF-539): 30 nM
GI50 (MDA-MB-435): 120 nM
GI50 (UACC-62): 100 nM
GI50 (HCT-116): < 10 nM
GI50 (HOP-62): < 10 nM

NCCCn1c2c(c3ccc(NC(=O)C(=O)O)cc3c1=O)C(=O)c1ccccc1-2
IC50 [1]: > 111000 nM
inhibition [2]: inactive

NCCCn1c2c(c3ccccc3c1=O)C(=O)c1ccccc1-2
inhibition [3]: Active

COc1ccc2c(c1)-c1c(c3ccc([N+](=O)[O-])cc3c(=O)n1CCCN1CCOCC1)C2=O
IC50 [1]: > 111000 nM
inhibition [3]: Active

CC(C)(C)OC(=O)NCCCn1c2c(c3ccc(NC(=O)CCCC(=O)O)cc3c1=O)C(=O)c1ccccc1-2
IC50 [1]: > 111000 nM
inhibition [2]: inactive

COc1ccc2c(c1)C(=O)c1c-2n(CCCN)c(=O)c2cc(I)ccc12
GI50 (SN12C): 50 nM
GI50 (OVCAR-3): 1320 nM
GI50 (DU-145): 50 nM
GI50 (SF-539): 390 nM
GI50 (MDA-MB-435): 960 nM
GI50 (UACC-62): 140 nM
GI50 (HCT-116): 70 nM
GI50 (HOP-62): 140 nM

CC(=O)Nc1ccc2c3c(n(CCCN)c(=O)c2c1)-c1ccccc1C3=O
inhibition [2]: inactive

COc1ccc2c(c1)-c1c(c3ccc([N+](=O)[O-])cc3c(=O)n1CCCN=[N+]=[N-])C2=O
IC50 [1]: > 111000 nM
inhibition [2]: inactive

CC(C)(C)OC(=O)NCCCn1c2c(c3ccc(NCC(=O)O)cc3c1=O)C(=O)c1ccccc1-2
IC50 [1]: > 111000 nM
inhibition [2]: inactive

Cn1c2c(c3ccc(NC(=O)C(=O)O)cc3c1=O)C(=O)c1ccccc1-2
inhibition [3]: Active

COC(=O)C(=O)Nc1ccc2c3c(n(C)c(=O)c2c1)-c1ccccc1C3=O
IC50 [1]: > 111000 nM
inhibition [2]: inactive

COC(=O)CC(=O)Nc1ccc2c3c(n(CCCNC(=O)OC(C)(C)C)c(=O)c2c1)-c1ccccc1C3=O
IC50 [1]: > 111000 nM
inhibition [2]: inactive

COC(=O)CCCCC(=O)Nc1ccc2c3c(n(CCCN)c(=O)c2c1)-c1ccccc1C3=O
GI50 (SN12C): 1820 nM
GI50 (OVCAR-3): 3520 nM
GI50 (DU-145): 770 nM
GI50 (SF-539): 5650 nM
GI50 (MDA-MB-435): 4300 nM
GI50 (UACC-62): 2430 nM
GI50 (HCT-116): 510 nM
GI50 (HOP-62): 2320 nM

Cn1c2c(c3ccc(NCC(=O)O)cc3c1=O)C(=O)c1ccccc1-2
IC50 [1]: > 111000 nM
inhibition [2]: inactive

COC(=O)CCCCC(=O)Nc1ccc2c3c(n(C)c(=O)c2c1)-c1ccccc1C3=O
IC50 [1]: > 111000 nM
inhibition [2]: inactive

NCCCn1c2c(c3ccc(NC(=O)CC(=O)O)cc3c1=O)C(=O)c1ccccc1-2
IC50 [1]: > 111000 nM
inhibition [2]: inactive

COC(=O)CC(=O)Nc1ccc2c3c(n(C)c(=O)c2c1)-c1ccccc1C3=O
IC50 [1]: > 111000 nM
inhibition [2]: inactive

COC(=O)C(=O)Nc1ccc2c3c(n(CCCN)c(=O)c2c1)-c1ccccc1C3=O
GI50 (SN12C): 2530 nM
GI50 (OVCAR-3): 4010 nM
IC50 [1]: 45000 nM
GI50 (DU-145): 1110 nM
GI50 (SF-539): 6900 nM
GI50 (MDA-MB-435): 3360 nM
GI50 (UACC-62): 1220 nM
inhibition [2]: inactive
GI50 (HCT-116): 570 nM
GI50 (HOP-62): 650 nM

CC(=O)Nc1ccc2c3c(n(CCCN=[N+]=[N-])c(=O)c2c1)-c1ccccc1C3=O
inhibition [3]: Active

NCCCn1c2c(c3ccc(NC(=O)CCC(=O)O)cc3c1=O)C(=O)c1ccccc1-2
IC50 [1]: > 111000 nM
inhibition [2]: inactive

NCCCn1c2c(c3ccc(NC(=O)CCCC(=O)O)cc3c1=O)C(=O)c1ccccc1-2
IC50 [1]: > 111000 nM
inhibition [2]: inactive

COc1ccc2c(c1)-c1c(c3ccc([N+](=O)[O-])cc3c(=O)n1CCCBr)C2=O
IC50 [1]: > 111000 nM
inhibition [3]: Active
